{
  "source": "paper PMC11646436",
  "about": "(International Journal of Nanomedicine, 2024)",
  "key": {"[1]": {"tested_on": "PANC-1 cells", "test": "MTT cytotoxicity assay", "format": "cell-based, Human"}, "[2]": {"tested_on": "Mia PaCa-2 cells", "test": "MTT cytotoxicity assay", "format": "cell-based", "conditions": "Homo sapiens"}, "[3]": {"tested_on": "AsPC-1-luc orthotopic xenograft", "test": "Pharmacodynamics in AsPC-1-luc orthotopic xenograft model", "format": "in vivo, BALB/c nude mice", "how_it_was_run": "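AsPC-1-luc cells were grown in RPMI-1640 with 10% FBS and 0.5 μg/mL puromycin. Under anaesthesia, 3×10^6 cells in 25 μL were injected into the pancreas of BALB/c nude mice. On day 7, luciferase substrate was given i.p. and mice were IVIS-imaged within 5 min, then grouped by bioluminescence. Dosing was i.v., Q3D × 6: 5% glucose, parent drug 10 mg/kg, or liposomal test compound 5 mg/kg. Mice were imaged on Days 17 and 27, followed by ex vivo organ imaging.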"}, "[4]": {"tested_on": "AsPC-1 cells", "test": "Cell cycle analysis by flow cytometry", "format": "cell-based, Human", "conditions": "AsPC-1, 10 μM, 24 h", "how_it_was_run": "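AsPC-1 cells were seeded at 5×10^5 per well in 6-well plates and exposed to 10 μM test compound. They were then fixed overnight in cold 70% ethanol, stained with propidium iodide containing RNase A in the dark at room temperature, and analysed by flow cytometry for cell-cycle phase percentages. Mean ± SD, n = 3.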"}, "[5]": {"tested_on": "AsPC-1 cells", "test": "Transwell cell invasion assay", "format": "cell-based, Human", "conditions": "AsPC-1, 1 μM, 48 h", "how_it_was_run": "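AsPC-1 cells (1×10^4) were placed in serum-free medium in the upper chamber of 8-μm-pore transwells, with complete medium below, and treated with 1 μM test compound for 48 h. Cells on the upper membrane surface were swabbed off. Cells on the lower surface were stained with 0.5% crystal violet and counted per field under bright-field microscopy. Mean ± SD, n = 3.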"}, "[6]": {"tested_on": "SU.86.86 cells", "test": "MTT cytotoxicity assay", "format": "cell-based", "conditions": "Homo sapiens, SU.86.86, 48 h", "how_it_was_run": "(§1)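 Seeding was 2×10^4 per well for AsPC-1 and 1×10^4 for PANC-1, BxPC-3, Mia PaCa-2 and SU.86.86; cells adhered for 24 h at 37°C in 5% CO2. Test compound was given at 0.01, 0.1, 1, 10 and 100 μM for 48 h. MTT (5 mg/mL stock in PBS) was added for 4 h, dissolved in DMSO, and read at 490 nm. Viability was calculated against drug-free cells and cell-free blanks. Mean ± SD, n = 3.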"}, "[7]": {"test": "Tissue distribution in AsPC-1 tumor-bearing mice", "format": "in vivo, BALB/c nude mice", "conditions": "i.v. 38 μmol/kg", "how_it_was_run": "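BALB/c nude mice carrying subcutaneous AsPC-1 tumours (5×10^6 cells, right flank; 300–500 mm3) received one i.v. bolus at an equimolar 38 μmol/kg (parent drug 10 mg/kg; liposomal prodrug 19 mg/kg). After cardiac perfusion, tumour, heart, liver, spleen, lung, kidney and pancreas were collected at 0.5, 4, 8, 12 and 24 h. Parent nucleoside and prodrug were measured by LC-MS/MS.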"}, "[8]": {"tested_on": "AsPC-1 cells", "test": "Cellular accumulation by LC-MS/MS", "format": "cell-based, Human", "conditions": "AsPC-1, 10 μM, 48 h; Gem (Gem group), Gem and tcGem (LipotcGem group)", "how_it_was_run": "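AsPC-1 cells were seeded at 5×10^6 per 10 cm dish overnight and exposed to 10 μM test compound for 12, 24 or 48 h. Cells were washed, counted and sonicated at 4°C in methanol-water (1:1). Parent nucleoside and prodrug were quantified by LC-MS/MS on a C8 UPLC column. The gradient was water/acetonitrile with 0.1% formic acid at 0.2 mL/min.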"}, "[9]": {"tested_on": "BxPC-3 cells", "test": "MTT cytotoxicity assay", "format": "cell-based", "conditions": "Homo sapiens, BXPC-3, 48 h", "how_it_was_run": "as §1"}, "[10]": {"tested_on": "AsPC-1 cells", "test": "MTT cytotoxicity assay", "format": "cell-based", "conditions": "Homo sapiens, ASPC1, 48 h, AsPC-1, 48 h incubation, 2×10^4 cells per well", "how_it_was_run": "as §1"}, "[11]": {"tested_on": "AsPC-1 subcutaneous xenograft", "test": "Pharmacodynamics in AsPC-1 subcutaneous xenograft model", "format": "in vivo, BALB/c nude mice", "how_it_was_run": "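Female BALB/c nude mice (18–20 g) received 5×10^6 AsPC-1 cells subcutaneously in the right flank. At ~100 mm3 they were sorted by volume and randomised into three groups. Dosing was i.v., Q3D × 6: 5% glucose vehicle, parent drug 10 mg/kg, or liposomal test compound 5 mg/kg. Tumour volume and body weight were followed throughout. Tumours were weighed on Day 30, one week after the last dose, and organs were taken for H&E. n = 5.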"}},
  "data": [
    {"compound": "Nc1ccn([C@@H]2O[C@H](CO)[C@@H](O)C2(F)F)c(=O)n1", "note": "[Gem, Gemcitabine]", "values": [
      {"measurement": "IC50", "setting": "[1]; Homo sapiens, PANC-1, 48 h", "result": "> 100", "unit": "µM"},
      {"measurement": "cell viability", "setting": "[1]; PANC-1, lower cell densities and extended exposure time", "result": "above 50%"},
      {"measurement": "IC50", "setting": "[2]; MIA PaCa-2, 48 h", "result": "> 100", "unit": "µM"},
      {"measurement": "IC50", "setting": "[2]; MIA PaCa-2, 72 h", "result": 73.5, "unit": "µM"},
      {"measurement": "metastatic burden (bioluminescent signals, liver and intestine)", "setting": "[3]; Day 27, ex vivo", "result": "moderate"},
      {"measurement": "tumor inhibition rate (TIR)", "setting": "[3]; orthotopic model, i.v. Q3D × 6, Gem 10 mg/kg, LipotcGem 5 mg/kg", "result": 50, "unit": "%"},
      {"measurement": "Percentage of cells (%) S", "setting": "[4]", "result": 35, "unit": "%"},
      {"measurement": "invading cells", "setting": "[5]", "result": "129 ± 27", "unit": "cells per field"},
      {"measurement": "IC50", "setting": "[6]", "result": "> 100", "unit": "µM"},
      {"measurement": "concentration in tumors", "setting": "[7]; 8 h, Gem (Gem group), Gem and tcGem (LipotcGem group)", "result": 0.004, "unit": "µmol/g"},
      {"measurement": "Gem concentration in tumor tissues and plasma over time", "setting": "[7]", "result": "undetectable beyond 8 h"},
      {"measurement": "intracellular accumulation", "setting": "[8]", "result": 0.0015, "unit": "nmol/10^6 cells"},
      {"measurement": "IC50", "setting": "[9]", "result": 4.35, "unit": "µM"},
      {"measurement": "IC50", "setting": "[10]", "result": "> 100", "unit": "µM"},
      {"measurement": "tumor inhibition rate (TIR), tumor weight", "setting": "[11]; Day 30, i.v. Q3D × 6, Gem 10 mg/kg, LipotcGem 5 mg/kg", "result": 49, "unit": "%"},
      {"measurement": "tumor inhibition rate (TIR), tumor volume", "setting": "[11]; i.v. Q3D × 6, Gem 10 mg/kg, LipotcGem 5 mg/kg", "result": 50, "unit": "%"},
      {"measurement": "body weight", "setting": "[11]; subcutaneous model, throughout treatment", "result": "No significant weight loss"}
    ]}
  ]
}
